Screening results from PubChem BioAssay.
This is a sample that favours compounds with a hit; in the whole collection about 4% have one here.
ERa coact inh = blocks coactivator binding to human estrogen receptor alpha; inhibition, % at 25.6 µM; AID 629; actives 1.7% (n = 86,000); TR-FRET ER-alpha LBD / SRC-1 peptide, estradiol-bound; P03372; in the data active = inhibition above about 50%;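 note: 0% = receptor plus peptide control and 100% = peptide only without receptor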
ERb coact inh = blocks coactivator binding to human estrogen receptor beta; Q92731; TR-FRET ER-beta LBD / SRC1-Cy5 peptide binding; receptor agonist-loaded with 1 µM estradiol; inhibition, % at 25.6 µM; actives 1.3% (n = 86,000);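 active = compounds whose percent inhibition of the receptor-coactivator binding signal exceeds about 50% in the single-dose screen, limit read from the data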;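 note: 0% = receptor plus peptide wells without compound and 100% = peptide-only wells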
Smad3 inh = blocks human Smad3 binding to FoxH1 peptide. P84022. TR-FRET Smad3/Dy647-FoxH1 peptide binding, europium anti-His. inhibition, % at 25 µM. actives 0.29% (n = 88,000). AID 630;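 active = compounds that reduce the energy-transfer binding signal between the protein and its labelled peptide by more than half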;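 note: 0% = Smad3 plus labelled peptide maximal FRET and 100% = peptide-only background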
Target sequence (P84022 whole entry, looked up): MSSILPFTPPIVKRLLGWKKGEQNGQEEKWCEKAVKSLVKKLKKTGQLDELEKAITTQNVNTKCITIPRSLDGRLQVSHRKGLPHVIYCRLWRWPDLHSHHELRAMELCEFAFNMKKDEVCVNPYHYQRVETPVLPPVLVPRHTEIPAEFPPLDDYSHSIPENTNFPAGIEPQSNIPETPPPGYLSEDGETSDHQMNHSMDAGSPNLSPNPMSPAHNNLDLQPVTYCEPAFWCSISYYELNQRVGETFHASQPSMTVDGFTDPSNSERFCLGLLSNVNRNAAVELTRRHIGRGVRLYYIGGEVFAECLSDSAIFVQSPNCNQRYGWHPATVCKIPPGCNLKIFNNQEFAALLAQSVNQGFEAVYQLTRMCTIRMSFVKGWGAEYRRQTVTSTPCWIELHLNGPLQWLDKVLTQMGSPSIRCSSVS
FAK inh = blocks human focal adhesion kinase activity | Q05397 | biochemical FAK kinase activity assay | inhibition, %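 (tested at 7 µM)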 | actives 0.84% (n = 97,000); in the data active = inhibition above about 19%;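 note: 0% = DMSO and 100% = reference compound high control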
ERa SRC1 pot = ER-alpha (human) coactivator binding potentiation; TR-FRET ERalpha-LBD/SRC-Cy5 coactivator binding, 2 h; 100 = basal binding, no effect; coactivator binding (% of control), % at 25.6 µM; actives 1.3% (n = 86,000); in the data active = activity above about 200%;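 note: binding measured in presence of low estradiol as agonist stimulus; 0% = peptide alone without receptor and 100% = receptor with peptide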
Rev-RRE block = disrupts HIV-1 Rev binding to RRE RNA | P05866 | Rev peptide-RRE RNA binding, FRET | inhibition, % at 8 µM | actives 0.79% (n = 97,000) | AID 704;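 active = inhibition above the screen-wide mean plus 3 SD, cut at about 35% in these data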;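 note: 0% = median DMSO wells and 100% = median Neomycin B control wells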
Target sequence (P05866 whole entry, looked up): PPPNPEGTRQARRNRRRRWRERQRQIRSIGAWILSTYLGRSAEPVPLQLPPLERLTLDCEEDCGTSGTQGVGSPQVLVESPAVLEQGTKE
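Assay system: Rev peptide and RRE RNA, both fluorescently labelled; times: 5 min preincubation and 15 min binding, 25 °C; detection: FRET, ex 480 nm, em 540 and 671 nm; read-out basis: % inhibition from 671/540 nm acceptor-to-donor ratio, scaled between controls; benchmarks: DMSO low control, neomycin B high control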
Numbers without * were called inactive; . = not tested or not shown; [ ] = remark or other dose.

SMILES	ERa coact inh	ERb coact inh	Smad3 inh	FAK inh	ERa SRC1 pot	Rev-RRE block
COc1ccc2c(c1)-c1ccccc1S(=O)(=O)N2C(C)=O	87*[fluorescence artefact?]	63*[fluorescence artefact?]	1	-3	25	0
CCOC(=O)c1sc(/N=C/c2c(C)[nH]n(-c3ccccc3)c2=O)c(C#N)c1C	.	.	.	-2	.	70*
Cc1ncc(CO)c(CN)c1O	.	.	12	.	.	.
Nc1nc(N)c(N=Nc2ccc(C(=O)O)c(O)c2)c(N)n1	.	.	55*	.	.	.
CC(=O)c1ccc(N2C(=O)C3C(C2=O)C(C(=O)c2ccc(Cl)cc2)N2CCCC32)cc1 (stereo not given)	-5	-3	2	1	124	62*
Cn1c(SCC(=O)NC2CCCCC2)nnc1-c1cc2cc(Cl)ccc2o1	43	25	-118	1	429*[fluorescence artefact?]	8
FC(F)(F)c1cccc(-c2nc3nc(Cl)c(Cl)nc3[nH]2)c1	.	.	8	.	.	.
Fc1ccccc1-c1nc(N2CCCCC2)c2ccccc2n1	-6	-8	5	.	78	.
Cc1ccc(OCc2ccc(C(=O)N3CCOCC3)cc2)cc1C	-25	-12	8	-1	59	7
COc1ccc(-c2nn(C)c(=O)c3ccccc23)cc1NC(=O)Cn1nc(-c2ccccc2)c2ccccc2c1=O	13	2	-17	-3	290*[fluorescence artefact?]	-6
CC(=O)C1=C(O)C(=O)N(c2nnn(C)n2)C1c1cccs1 (stereo not given)	-3	79*[fluorescence artefact?]	6	-7	134	3
CN(C)c1ccc(N=Cc2ccco2)cc1	29	70*	21	5	66	-15
O=c1c(-c2ccnn2-c2cccc(Cl)c2)cnc2n1CCS2	-1	-5	10	-1	97	5
CCOC(=O)C(C)Oc1cccc2c(=O)n(CC(=O)Nc3ccc4c(c3)OCCO4)ccc12 (stereo not given)	24	28	-20	1	324*	0
COc1cccc(N2CCN(c3ccc(S(=O)(=O)N4CCCC4)cc3)CC2)c1	.	.	.	-3	.	-1
N=c1c(-c2nc3ccccc3[nH]2)cc(C(=O)c2cccs2)nn1-c1ccc(Cl)cc1	90*[fluorescence artefact?]	52*	-6	10	29	14
CC12CCC(=O)N1C(C(=O)Nc1cccc3ccccc13)CS2 (stereo not given)	-5	2	6	.	123	.
c1ccc([C@H](c2cccc3c2ccc2ccccc23)[C@H](c2ccccc2)c2cccc3c2ccc2ccccc23)cc1	.	.	0	.	.	.
Cn1c(SCC(=O)Nc2cccc(Br)c2)nnc1-c1cc2ccccc2o1	5	15	-409	-56	631*[fluorescence artefact?]	3
CSc1nc(SCC(=O)NCc2ccco2)c2c3c(sc2n1)COC(C)(C)C3	15	4	-1	.	143	.
O=C(Nc1cnc2ccccc2c1)c1ccco1	57*	-5	-6	2	117	8
Cc1ccc(N2C(=O)[C@@H]3[C@H](C2=O)C2c4ccccc4C=CN2[C@@H]3C(=O)c2ccco2)c(C)c1 (stereo not given in full)	.	.	.	16	.	30
COc1cc(C(Nc2ccccn2)c2ccc3ccc(C)nc3c2O)cc(OC)c1O (stereo not given)	64*[fluorescence artefact?]	65*	5	-1	179	1
CCSC(SCC)[C@H](O)[C@@H](O)[C@H](O)[C@H](O)CO	-6	1	10	.	775*[fluorescence artefact?]	.
COc1ccc(-c2nnc3sc(-c4ccccc4OC)nn23)cc1	4	15	-90	.	234*	.
SMILES	ERa coact inh	ERb coact inh	Smad3 inh	FAK inh	ERa SRC1 pot	Rev-RRE block
COc1cc(C(=O)OCC(=O)Nc2c(F)c(F)c(F)c(F)c2F)cc(OC)c1OC	58*	37	-3	-1	95	4
Cc1cc(C)c(S(=O)(=O)/N=C2\C=CC(=O)C(Cl)=C2)c(C)c1	70*	61*	5	1	82	3
CCC(=O)Nc1ccc(/C(C)=N\NS(=O)(=O)c2ccc(C)cc2)cc1	.	.	.	4	.	5
CN(C)CCCSc1nc2ccccc2[nH]1	.	.	12	.	.	.
O=C1c2cccc(O)c2C(=O)c2c(O[C@@H]3O[C@H](CO)[C@@H](O)[C@H](O)[C@H]3O)cccc21	.	.	70*	.	.	.
Cc1nn(C(C)C(=O)NNC(=S)Nc2ccc(F)cc2)c(C)c1[N+](=O)[O-] (stereo not given)	.	.	.	1	.	2
CC[C@H]1CN(C)[C@@H]2Cc3c([nH]c4ccccc34)C(=O)C[C@H]1[C@H]2C(=O)OC	.	.	1	.	.	.
CCOc1ccccc1Nc1ccc(N)cc1S(=O)(=O)O	.	.	13	.	.	.
N#CC(c1nc2ccccc2nc1N1CCCC1)S(=O)(=O)c1ccccc1 (stereo not given)	-5	10	23	5	48	82*[fluorescence artefact?]
COc1cccc(C2=CC(c3ccccc3)n3ncnc3N2)c1 (stereo not given)	.	.	.	-1	.	42*
CCSc1nnc(-c2ccncc2)o1	-5	-11	-32	-1	115	6
Cc1ccc2nc(-c3cccc(-c4nc5ccc(C)cc5o4)n3)oc2c1	7	12	-8	.	248*[fluorescence artefact?]	.
Cc1sc(NC(=O)CSc2nnc(-c3ccc(F)cc3)o2)c(C#N)c1C	52*	20	6	5	101	6
CCN1C(=O)c2cccc3c(NC(=O)c4ccc5c(c4)OCCO5)ccc1c23	7	2	-6	.	255*	.
Cc1csc(N/N=C/c2ccc(O)c([N+](=O)[O-])c2)n1	99*[fluorescence artefact?]	99*[fluorescence artefact?]	14	0	4	-1
COCCNS(=O)(=O)c1ccc(C2CNC(=O)C2)cc1 (stereo not given)	-2	-14	6	1	103	2
C[C@@H](N1CCOCC1)[C@@](O)(c1ccccc1)c1ccccn1	.	.	10	.	.	.
O=C(Cn1c(=O)oc2cc(S(=O)(=O)N3CCCC3)ccc21)Nc1ccc(C(F)(F)F)cc1	69*[fluorescence artefact?]	3	0	14	144	7
COc1nc2ccc(C)cc2cc1-c1noc(-c2cccnc2)n1	19	22	12	-3	241*[fluorescence artefact?]	6
CCOC(=O)c1c(NC(=O)CSc2nnc(-c3ccco3)o2)sc(C(C)=O)c1C	10	-3	5	-10	156	3
CCCn1c(CCC(=O)Nc2ccccc2Cc2ccccc2)nc2cc(S(=O)(=O)N3CCOCC3)ccc21	-5	0	-1	0	116	5
O=C(O)/C(Cc1ccc([N+](=O)[O-])cc1)=N\O	.	.	1	.	.	.
Oc1sc(C=Nc2ccc(F)cc2)c2ccccc12	.	.	.	1	.	109*[fluorescence artefact?]
Cc1cc(N2CCN(C(=O)c3ccco3)CC2)n2nc(-c3cccc(Cl)c3)cc2n1	29	57*[fluorescence artefact?]	-2	.	107	.
Cc1ccc(N=Cc2ccc(N(C)C)cc2)cc1	-8	-2	3	1	108	8
